# pKi: −log10 of the molar value. Like-named read-outs stand apart in the source and are kept apart here.
# Columns and labels:
# SP1–7 binding site [1] = conditions: rat spinal cord membranes preparation; cited from earlier work
# SP1–7 binding site [2] = assay: Dynamic PET imaging, blocking experiments; assay type: in vivo, Wistar rats
# In short: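 Healthy male Wistar rats (200–320 g) under isoflurane (3% induction, 1–2.5% maintenance, in oxygen). A 5 min CT or 15 min MRI preceded the i.v. tail-vein tracer bolus and a 60 min dynamic PET scan. Blockers were SP1–7 (5% DMSO in saline), 185 nmol·kg–1 i.p. 15 min before, or the unlabeled tracer analogue (20% EtOH in saline), 3 μmol·kg–1 slow i.v. 3 or 20 min before. Read-out was manual brain/spinal cord ROI SUV ± SD.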
# Caco-2 cell monolayer = conditions: cited from earlier work
# [3] = mouse plasma; cited from earlier work
# SP1–7 binding site [4] = conditions: read-out: binding; rat ventral tegmental area; cited from earlier work
# [5] = self-blocking, i.v. 3 μmol·kg^–1, 3 min prior to tracer
# [6] = blocker i.p. 185 nmol·kg^–1, 15 min prior to tracer
compound,measurement,setting,value
"NC(=O)[C@H](Cc1ccccc1)NC(=O)OCc1ccccc1 [compound 1, (S)-Benzyl (1-Amino-1-oxo-3-phenylpropan-2-yl)carbamate]",pKi,SP1–7 binding site [1],8.28
same,blocking of [^11C]1 brain uptake,"SP1–7 binding site [2]; blocker i.v. 3 μmol·kg^–1, 20 min prior to tracer",did not block brain uptake
same,blocking of [^11C]1 spinal cord uptake,"SP1–7 binding site [2]; self-blocking, 3 or 20 min prior to tracer injection",did not show any blocking
"NC(=O)[C@@H](Cc1ccccc1)NC(=O)OCc1ccccc1 [compound 2, (R)-Benzyl (1-Amino-1-oxo-3-phenylpropan-2-yl)carbamate]",blocking of [^11C]2 brain uptake,SP1–7 binding site [2]; [5],did not show any blocking effect
same,blocking of [^11C]2 spinal cord uptake,SP1–7 binding site [2]; [5],did not show any blocking effect
H-Arg-Pro-Lys-Pro-Gln-Gln-Phe-OH (H-RPKPQQF-OH) [SP1–7],blocking of [^11C]1 brain uptake,SP1–7 binding site [2]; [6],did not block brain uptake
same,blocking of [^11C]1 spinal cord uptake,SP1–7 binding site [2]; [6],moderate blocking
same,permeability,Caco-2 cell monolayer,failed to display any measurable permeability
same,in vitro half-life,[3],4.4 min
same,pKi,SP1–7 binding site [4],8.41

# Reference: paper PMC6220361 (Molecular Pharmaceutics, 2018)
